The values below come from ChEMBL document CHEMBL3616436, “Synthesis, cytotoxicity and antimicrobial activity of thiourea derivatives incorporating 3-(trifluoromethyl)phenyl moiety” (Eur J Med Chem, 2015).

A short description of data set [1]: Cytotoxicity against human MT4 cells. The format is cell-based.
Data set [2] deals with Vesicular stomatitis virus. As to the kind of experiment: Antiviral activity against Vesicular stomatitis virus ATCC VR 1540 infected in African green monkey Vero 76 cells assessed as reduction of virus-plaque formation after 2 days by crystal violet staining. The format is functional, organism-based. The following applies: ATCC VR 1540, Vero, 48 h.
The test system of data set [3] is Human immunodeficiency virus 1. As to the kind of experiment: Antiviral activity against HIV1 3B infected in human MT4 cells assessed as protection against virus-induced cytopathogenicity by MTT assay. It counts as functional, organism-based. The following applies: Human immunodeficiency virus 1, 3B. In general terms: Damage to the host cells serves as the signal in cytopathic effect assays.

Data set [4] can be described thus: Cytotoxicity against bovine MDBK cells assessed as cell viability after 48 to 96 hrs by MTT assay. Particulars: cattle. The format is cell-based, Bos taurus.
Data set [5] can be described thus: Antiviral activity against Bovine viral diarrhea virus 1-NADL ATCC VR-534 infected in MDBK cells assessed as protection against virus-induced cytopathogenicity after 3 to 4 days by MTT assay. It counts as functional, cell-based. The following applies: Bovine viral diarrhea virus isolates and strains, ATCC VR-534, MDBK. The gist of the method:
(§1)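 Cells seeded in 96-well plates (BHK 5x10^4, MDBK 3x10^4 cells/well), grown overnight to confluence, infected at m.o.i. 0.01 (BHK for Reo-1, MDBK for BVDV); serial compound dilutions in maintenance medium with 0.5% inactivated FBS added after 1 h; viability by MTT after 3–4 days at 37°C; EC50 for 50% protection by linear regression.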

A short description of data set [6]: Cytotoxicity against BHK cells assessed as cell viability after 48 to 96 hrs by MTT assay. The format is cell-based, Mesocricetus auratus. Particulars: hamster. In general terms: Formazan colour is commonly taken as a measure of viable cells.
The test system of the next data set is Yellow fever virus. As to the kind of experiment: Antiviral activity against Yellow fever virus 17D infected in BHK cells assessed as protection against virus-induced cytopathogenicity after 3 to 4 days by MTT assay. It counts as functional, cell-based.
Data set [7] has as its system Mammalian orthoreovirus 1. In words: Antiviral activity against Reovirus type-1 ATCC VR-214 infected in BHK cells assessed as protection against virus-induced cytopathogenicity after 3 to 4 days by MTT assay. It counts as functional, cell-based. The following applies: Mammalian orthoreovirus 1, ATCC VR-214, BHK. The method, boiled down: as §1
Data set [8] is described as follows: Cytotoxicity against African green monkey Vero 76 cells assessed as cell viability after 48 to 96 hrs by crystal violet staining. Particulars: chlorocebus sabaeus. It counts as cell-based.
Another data set relates to Coxsackievirus B5. In words: Antiviral activity against Human coxsackievirus B5 ATCC VR-29 infected in African green monkey Vero 76 cells assessed as reduction of virus-plaque formation after 3 days by crystal violet staining. The format is functional, organism-based. Particulars: Enterovirus B, ATCC VR-29, Vero, 72 h. The gist of the method:
(§2)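 Plaque reduction: Vero-76 at 2x10^5 cells/well grown to confluent monolayers, infected 2 h at 50–100 PFU/well; after removing unadsorbed virus, overlay of D-MEM, 1% inactivated FBS, 0.75% methylcellulose with or without serial compound dilutions; 3 days at 37°C, fixed and stained with crystal violet in 50% ethanol, plaques counted; EC50 by linear regression.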

The subject of another data set is Poliovirus 1. As to the kind of experiment: Antiviral activity against Poliovirus type 1 ATCC VR-1562 infected in African green monkey Vero 76 cells assessed as reduction of virus-plaque formation after 2 days by crystal violet staining. It counts as functional, organism-based. Particulars: Enterovirus C, ATCC VR-1562, Vero, 48 h.
A further data set deals with Vaccinia virus. In words: Antiviral activity against Human Vaccinia virus ATCC VR-1549 infected in African green monkey Vero 76 cells assessed as reduction of virus-plaque formation after 3 days by crystal violet staining. The format is functional, organism-based. Particulars: Orthopoxvirus vaccinia, ATCC VR-1549, Vero, 72 h.
In another data set the test system is Human alphaherpesvirus 1. As to the kind of experiment: Antiviral activity against Human herpesvirus 1 KOS ATCC VR-1493 infected in African green monkey Vero 76 cells assessed as reduction of virus-plaque formation after 3 days by crystal violet staining. It counts as functional, organism-based. Particulars: Human alphaherpesvirus 1, KOS ATCC VR1493, Vero, 72 h. The method, boiled down:
as §2

In data set [9] the test system is Escherichia coli. In words: Antimicrobial activity against Escherichia coli ATCC 10538 after 18 hrs by twofold serial microdilution method. The format is functional, organism-based. A general note: In broth dilution the organism is exposed to a series of concentrations in liquid medium.
In data set [10] the test system is Escherichia coli. As to the kind of experiment: Antimicrobial activity against Escherichia coli ATCC 25922 after 18 hrs by twofold serial microdilution method. The format is functional, organism-based.
The subject of data set [11] is Escherichia coli. As to the kind of experiment: Antimicrobial activity against Escherichia coli NCTC 8196 after 18 hrs by twofold serial microdilution method. The format is functional, organism-based.
Data set [12] concerns Pseudomonas aeruginosa. As to the kind of experiment: Antimicrobial activity against Pseudomonas aeruginosa ATCC 15442 after 18 hrs by twofold serial microdilution method. It counts as functional, organism-based.
Data set [13] deals with Pseudomonas aeruginosa. As to the kind of experiment: Antimicrobial activity against Pseudomonas aeruginosa NCTC 6749 after 18 hrs by twofold serial microdilution method. The format is functional, organism-based.
In data set [14] the test system is Pseudomonas aeruginosa. As to the kind of experiment: Antimicrobial activity against Pseudomonas aeruginosa ATCC 27863 after 18 hrs by twofold serial microdilution method. It counts as functional, organism-based.
The test system of data set [15] is Bordetella bronchiseptica. As to the kind of experiment: Antimicrobial activity against Bordetella bronchiseptica ATCC 4617 after 18 hrs by twofold serial microdilution method. It counts as functional, organism-based.
Data set [16] has as its system Candida albicans. As to the kind of experiment: Antimicrobial activity against Candida albicans ATCC 10231 after 24 hrs by twofold serial microdilution method. It counts as functional, organism-based.
The subject of data set [17] is Candida albicans. In words: Antimicrobial activity against Candida albicans ATCC 90028 after 24 hrs by twofold serial microdilution method. The format is functional, organism-based.
The subject of a further data set is Candida parapsilosis. As to the kind of experiment: Antimicrobial activity against Candida parapsilosis ATCC 22019 after 24 hrs by twofold serial microdilution method. The format is functional, organism-based.

The source made the active and inactive calls. No cut-off for these calls is given here.

A word on the CC50: it is the concentration giving 50% cytotoxicity. As a reminder, the EC50 is the concentration needed to bring the measured effect to its halfway point. For `CC(=O)NC(=S)Nc1cccc(C(F)(F)F)c1`, the CC50 in [1], in data set [4], in data set [6] and in data set [8] was greater than 100 µM throughout. Besides, the half-maximal effective concentration (EC50) (in [2]; in data set [3]; in [5]; in the data set with Yellow fever virus; in data set [7]; in the data set on Coxsackievirus B5) was greater than 100 µM in each case. Besides, the EC50 in the data set on Poliovirus 1, in the data set on Vaccinia virus and in the data set on Human alphaherpesvirus 1 was greater than 100 µM throughout. Moreover, the outcome in the data set with Escherichia coli [9], with Escherichia coli [10], in the data set with Escherichia coli [11], in the data set on Pseudomonas aeruginosa [12], in the data set on Pseudomonas aeruginosa [13] and in the data set on Pseudomonas aeruginosa [14] was inactive. The outcome (in [15]; with Candida albicans [16]; with Candida albicans [17]; with Candida parapsilosis) was inactive.

Take `CC[C@H]1CC[C@H](c2ccc(NC(=S)Nc3cccc(C(F)(F)F)c3)cc2)CC1`: the CC50 in data set [1] came to 39 µM; in [4] it was 9 µM; in data set [6], 10 µM; in data set [8], 10 µM. Further, the EC50 in data set [2] is greater than 10 µM; in data set [3] it was greater than 39 µM; in [5], greater than 9 µM; with Yellow fever virus, greater than 10 µM; in [7], greater than 10 µM; with Coxsackievirus B5, greater than 10 µM. Further, the concentration for a half-maximal effect (EC50) in the data set on Poliovirus 1, in the data set on Vaccinia virus and in the data set on Human alphaherpesvirus 1 was greater than 10 µM in each case. Also, the outcome in the data set on Escherichia coli [9], with Escherichia coli [10], in the data set with Escherichia coli [11], in the data set with Pseudomonas aeruginosa [12], in the data set with Pseudomonas aeruginosa [13] and with Pseudomonas aeruginosa [14] was inactive. Moreover, the outcome (in data set [15]; in the data set on Candida albicans [16]; in the data set on Candida albicans [17]; in the data set on Candida parapsilosis) was inactive.
